Active and inactive are the calls of the source. No cut-off for these calls is given here.
Assays:
[1] = system: Human immunodeficiency virus 1; experiment: Antiviral activity against HIV1 in human TZM-bl cells assessed as viral infectivity by luciferase assay; assay type: functional, organism-based; conditions: Human immunodeficiency virus 1, TZM-bl
In short: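 TZM-bl cells seeded at 4.0 × 10⁴/well and held overnight. CXCR4-tropic HIV-1 NL4.3 (MOI 0.05) was pre-incubated with compound or solvent for 1 h at 37 °C, then added in duplicate for 4 h and washed off. Cells got fresh medium with compound for 48 h, then lysis and luciferase chemiluminescence. AZT served as positive control. IC50 is the concentration giving 50% inhibition of infection versus infected untreated cells.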

[2] = Therapeutic index, ratio of CC50 for human TZM-bl cells to IC50 for HIV1; assay type: cell-based; conditions: read-out: Ratio CC50/IC50
In short: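 Ratio of CC50 from the 48 h MTT assay in TZM-bl cells to IC50 from the NL4.3 luciferase infectivity assay in TZM-bl cells.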

[3] = Cytotoxicity against human TZM-bl cells after 48 hrs by MTT assay; assay type: cell-based
In short: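 TZM-bl cells seeded at 6.0 × 10³/well and incubated 24 h at 37 °C, 5% CO₂. They were then exposed to four compound concentrations (4, 20, 100, 500) or solvent for 48 h. MTT was added for 4 h at 37 °C, followed by overnight solubilization in SDS/DMF/PBS. Absorbance read at 570 nm with a 690 nm reference. Viability was scored relative to untreated cells, and CC50 came from nonlinear curve fitting.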

[4] = molecular target: Human immunodeficiency virus type 1 reverse transcriptase (Human immunodeficiency virus 1) (UniProt Q72547); experiment: Inhibition of HIV1 reverse transcriptase at 50 uM by ELISA
In short: (§1)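 Single-concentration screens run with commercial kits per the manufacturers' protocols. RT was measured by ELISA kit, with nevirapine 1 mM as positive control. HIV-1 protease was measured by a protease assay kit, with saquinavir 1 mM as positive control.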

[5] = (§2) Inhibition of HIV1 gp120 expressed in human HL2/3 cells assessed as compound-treated HL2/3 cell fusion to human TZM-bl cells after 48 hrs by luciferase assay; assay type: cell-based, Human immunodeficiency virus 1
In short: (§3)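 Either HL2/3 cells (HeLa-derived, expressing HIV-1 HxB2 Env plus Tat, Gag, Rev and Nef; G418-maintained) or TZM-bl cells were pre-treated with compound, then washed. Treated cells were co-cultured with the untreated partner line at 1:1 (1.0 × 10⁵ cells/well) for 48 h at 37 °C, 5% CO₂. Luciferase activity was measured and inhibition scored relative to no-compound co-cultures, with Bicyclam as reference. IC50 is the concentration giving 50% inhibition of luciferase expression.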

TZM-bl = experiment: as §2; assay type: cell-based; conditions: Human immunodeficiency virus 1; in short: as §3
[6] = Inhibition of HIV1 gp120 expressed in human HL2/3 cells assessed as Hl2/3 cell fusion to compound-treated human TZM-bl cells after 48 hrs by luciferase assay; assay type: cell-based, Human immunodeficiency virus 1; in short: as §3
[7] = system: Human immunodeficiency virus 1; experiment: Antiviral activity against HIV1 assessed as inhibition of syncytia formation; assay type: functional, organism-based
[8] = molecular target: Protease (Human immunodeficiency virus 1) (UniProt Q9YQ12); experiment: Inhibition of HIV1 protease at 50 uM by ELISA; in short: as §1
[9] = Human immunodeficiency virus 1, TZM-bl, 48 h, read-out: IC50

Chain of Protease (Human immunodeficiency virus 1) (Q9YQ12 as listed by the source): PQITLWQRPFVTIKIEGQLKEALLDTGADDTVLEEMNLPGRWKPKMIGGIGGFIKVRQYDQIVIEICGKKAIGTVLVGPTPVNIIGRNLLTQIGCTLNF

| Compound | IC50 ([1]; read-out: IC50) | IC50 ([1]; read-out: pIC50 (converted)) | selectivity ratio [2] | CC50 at 48 h [3] | inhibition [4] | IC50 [5, 9] | inhibition (TZM-bl) | IC50 ([6]; tzm-bl) | inhibition [7] | inhibition [8] | IC50 ([5]; tzm-bl) | IC50 [6, 9] |
| --- | --- | --- | --- | --- | --- | --- | --- | --- | --- | --- | --- | --- |
| C=C1CC[C@@H]2[C@]3(C)COC(c4ccc(Cl)cc4)O[C@@H]3CC[C@@]2(C)[C@@H]1C/C=C1/C(=O)OC[C@H]1O (some centres not stated) | 9.94 µM | 10 µM | 44 | 440 µM | – | – | – | – | – | – | – | – |
| C=C1CC[C@@H]2[C@](C)(COC(=O)NS(=O)(=O)c3ccc(C)cc3)[C@H](O)CC[C@@]2(C)[C@@H]1C/C=C1/C(=O)OC[C@H]1O | 2.08 µM | 2.09 µM | 978 | 2040 µM | – | – | – | – | – | – | – | – |
| C=C1CC[C@@H]2[C@](C)(CO)[C@H](O)CC[C@@]2(C)[C@@H]1C/C=C1/C(=O)OC[C@H]1OC(=O)c1ccccc1O | 84.2 µM | 85.1 µM | 12 | 1080 µM | – | – | – | – | – | – | – | – |
| C=C1CC[C@@H]2[C@]3(C)COC(c4ccc(O)c(OC)c4)O[C@@H]3CC[C@@]2(C)[C@@H]1C/C=C1/C(=O)OC[C@H]1O (some centres not stated) | 6.09 µM | 6.03 µM | 10 | 59 µM | – | – | – | – | – | – | – | – |
| C=C1CC[C@@H]2[C@]3(C)COC(c4ccc5c(c4)OCO5)O[C@@H]3CC[C@@]2(C)[C@@H]1C/C=C1/C(=O)OC[C@H]1O (some centres not stated) | 2.75 µM | 2.75 µM | 599 | 1650 µM | – | – | – | – | – | – | – | – |
| C=C1CC[C@@H]2[C@](C)(CO)[C@H](O)CC[C@@]2(C)[C@@H]1C/C=C1/C(=O)OC[C@H]1OC(=O)c1ccc(Cl)nc1Cl | 0.83 µM | 0.832 µM | 12500 | 10400 µM | inactive | 1.1 µM | Dose-dependent effect | Not Active | Active | inactive | – | – |
| C=C(C)[C@@H]1CC[C@]2(C(=O)NCCCCCCCC(=O)N[C@@H](CC(C)C)[C@H](O)CC(=O)O)CC[C@]3(C)[C@H](CC[C@@H]4[C@@]5(C)CC[C@H](O)C(C)(C)[C@@H]5CC[C@]43C)[C@@H]12 | 0.1 µM | 0.1 µM | – | – | – | – | – | – | – | – | – | – |
| C=C1CC[C@@H]2[C@]3(C)COC(c4ccc(O)cc4)O[C@@H]3CC[C@@]2(C)[C@@H]1C/C=C1/C(=O)OC[C@H]1O (some centres not stated) | 2.1 µM | 2.09 µM | 24 | 50 µM | – | – | – | – | – | – | – | – |
| C=C1CC[C@@H]2[C@](C)(CO)[C@H](O)CC[C@@]2(C)[C@@H]1C/C=C1/C(=O)OC[C@H]1O [ANDROGRAPHOLIDE] | 0.59 µM | 0.589 µM | 2880 | 1700 µM | inactive | 1.7 µM | Dose-dependent effect | Not Active | Active | inactive | – | – |
| C=C1CC[C@@H]2[C@]3(C)COC(c4ccc(O)cc4O)O[C@@H]3CC[C@@]2(C)[C@@H]1C/C=C1/C(=O)OC[C@H]1O (some centres not stated) | 1.09 µM | 1.1 µM | 164 | 179 µM | – | – | – | – | – | – | – | – |
| C=C1CC[C@@H]2[C@]3(C)COC(c4cccc([N+](=O)[O-])c4)O[C@@H]3CC[C@@]2(C)[C@@H]1C/C=C1/C(=O)OC[C@H]1O (some centres not stated) | 0.51 µM | 0.513 µM | 1460 | 745 µM | inactive | 1.6 µM | Dose-dependent effect | Not Active | Active | inactive | – | – |
| Br.c1cc(CN2CCCNCCNCCCNCC2)ccc1CN1CCCNCCNCCCNCC1 | – | – | – | – | – | – | – | – | – | – | Not Active | 1.6 µM |
